Activity calls are given as the source filed them.
Assays:
[1] = tested on: Hep 3B2; test: Effect on human Hep3B cells assessed as reduction of HDAC global activity at 80 nM incubated for 24 hrs by FluoroFire HDAC Activity Assay Kit relative to control; assay type: functional; set-up: scale not given: the % may be the effect or the level left
How it was run: (§1)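 Hep3B cells treated 24 h with 80 nM drug, alone or with 30% SGBS conditioned medium. Lysates made with lysis reagent (15 min, room temperature, shaking), spun, and supernatant used. Preincubated 20 min at 37°C, then Emerald substrate added for 1 h at 37°C. Fluorescence read at Ex 490/Em 525 nm. HeLa nuclear extract as positive control, HeLa extract with trichostatin A as negative control (n = 3).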

[2] = tested on: Hep 3B2; test: Anti-proliferative activity against human Hep3B cells assessed as decrease in VEGF mRNA level at 80 nM incubated for 24 hrs in presence of SGBS CM by qRT-PCR analysis; assay type: functional, cell-based
[3] = tested on: Hep 3B2; test: Anti-proliferative activity against human Hep3B cells assessed as no change in BAD expression at 80 nM incubated for 24 hrs by qRT-PCR analysis; assay type: functional, cell-based
[4] = tested on: Hep 3B2; test: Anti-proliferative activity against human Hep3B cells assessed as increase in BIM mRNA level at 80 nM incubated for 24 hrs by qRT-PCR analysis; assay type: functional, cell-based
[5] = tested on: Hep 3B2; test: Effect on human Hep3B cells assessed as reduction in HDAC1 mRNA level at 80 nM incubated for 24 hrs in presence of SGBS CM by qRT-PCR analysis; assay type: functional, cell-based
How it was run: (§2)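 Hep3B cells exposed to 30% conditioned medium from differentiated SGBS adipocytes, with or without 80 nM drug. HDAC1, 2 and 3 RNA given as fold change versus untreated cells or between treatments.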

[6] = tested on: Hep 3B2; test: Effect on human Hep3B cells assessed as reduction of HDAC global activity at 80 nM incubated for 24 hrs in presence of SGBS CM by FluoroFire HDAC Activity Assay Kit relative to control; assay type: functional; set-up: scale not given: the % may be the effect or the level left; how it was run: as §1
[7] = tested on: Hep 3B2; test: Downregulation of BCL2 mRNA expression in human Hep3B cells at 80 nM incubated for 24 hrs in presence of 17-AAG by qRT-PCR analysis; assay type: functional, cell-based
[8] = tested on: Hep 3B2; test: Anti-proliferative activity against human Hep3B cells assessed as reduced cell proliferation at 80 nM for 24 hrs in presence of DZNep by Fluoro Fire-Blue ProViaTox assay relative to control; assay type: functional; set-up: scale not given: the % may be the effect or the level left
[9] = tested on: Hep 3B2; test: Anti-proliferative activity against human Hep3B cells assessed as increase in cleaved Caspase 8 level at 80 nM incubated for 24 hrs in presence of SGBS CM by Tetraplex-Assay Kit analysis; assay type: functional, cell-based
How it was run: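 Hep3B seeded at 20000 cells/well overnight, then treated with 30% differentiated SGBS conditioned medium with or without resminostat 80 nM for 24 h. Tetraplex caspase substrate buffer added during treatment for real-time cleavage read-out: Caspase 3/7 at Ex 535/Em 620 nm, Caspase 8 at Ex 490/Em 525 nm, Caspase 9 at Ex 370/Em 450 nm. Compared with controls or between treatments; n = 3.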

[10] = tested on: Hep 3B2; test: Anti-proliferative activity against human Hep3B cells assessed as reduced cell proliferation at 80 nM incubated for 24 hrs by Fluoro Fire-Blue ProViaTox assay; assay type: functional, cell-based
[11] = tested on: Hep 3B2; test: Effect on human Hep3B cells assessed as reduction in HDAC2 mRNA level at 80 nM incubated for 24 hrs in presence of SGBS CM by qRT-PCR analysis; assay type: functional, cell-based; how it was run: as §2
[12] = tested on: Hep 3B2; test: Anti-proliferative activity against human Hep3B cells assessed as decrease in leptin mRNA level at 80 nM incubated for 24 hrs in presence of SGBS CM by qRT-PCR analysis; assay type: functional, cell-based
[13] = tested on: Hep 3B2; test: Anti-proliferative activity against human Hep3B cells assessed as increase in Caspase 3 expression at 80 nM incubated for 24 hrs by qRT-PCR analysis; assay type: functional, cell-based
[14] = tested on: Hep 3B2; test: Downregulation of HDAC expression in human Hep3B cells at 80 nM incubated for 24 hrs in presence of 17-AAG by qRT-PCR analysis; assay type: functional, cell-based
[15] = tested on: Hep 3B2; test: Downregulation of ZFP64 mRNA expression in human Hep3B cells at 80 nM incubated for 24 hrs in presence of 17-AAG by qRT-PCR analysis
[16] = tested on: Hep 3B2; test: Anti-proliferative activity against human Hep3B cells assessed as decrease in STAT3 mRNA level at 80 nM incubated for 24 hrs in presence of SGBS CM by qRT-PCR analysis; assay type: functional, cell-based
[17] = tested on: Hep 3B2; test: Anti-proliferative activity against human Hep3B cells assessed as reduced cell proliferation at 80 nM incubated for 24 hrs in presence of SGBS CM by Fluoro Fire-Blue ProViaTox assay; assay type: functional, cell-based
[18] = tested on: Hep 3B2; test: Anti-proliferative activity against human Hep3B cells assessed as increase in p21 mRNA expression at 80 nM incubated for 24 hrs in presence of SGBS CM by qRT-PCR analysis; assay type: functional, cell-based
[19] = tested on: Huh-7; test: Effect on human Huh-7 cells assessed as reduction in HDAC1 mRNA level at 80 nM incubated for 24 hrs by qRT-PCR analysis; assay type: functional, cell-based
How it was run: (§3)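 HepG2 (EMEM) and Huh7 (DMEM) cells, both with 10% FBS, treated with 30% differentiated-SGBS conditioned medium with or without 80 nM drug. HDAC1 RNA given as fold change versus untreated cells or between treatments (n = 3).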

[20] = tested on: Huh-7; test: Anti-proliferative activity against human Huh-7 cells assessed as reduced cell proliferation at 80 nM incubated for 24 hrs in presence of SGBS CM by Fluoro Fire-Blue ProViaTox assay; assay type: functional, cell-based
[21] = tested on: Hep 3B2; test: Effect on human Hep3B cells assessed as reduction in HDAC3 mRNA level at 80 nM incubated for 24 hrs in presence of SGBS CM by qRT-PCR analysis; assay type: functional, cell-based; how it was run: as §2
[22] = tested on: Hep 3B2; test: Anti-proliferative activity against human Hep3B cells assessed as reduction in cell viability at 80 nM measured after 24 hrs in presence of 17-AAG under SGBS CM treatment by Fluoro Fire-Blue ProViaTox assay relative to control
[23] = tested on: Hep 3B2; test: Downregulation of HSP90 mRNA expression in human Hep3B cells at 80 nM incubated for 24 hrs in presence of 17-AAG by qRT-PCR analysis; assay type: functional, cell-based
[24] = tested on: HepG2; test: Effect on human HepG2 cells assessed as reduction in HDAC1 mRNA level at 80 nM incubated for 24 hrs by qRT-PCR analysis; assay type: functional, cell-based; how it was run: as §3

Measured: Activity

CN(C)Cc1ccc(S(=O)(=O)n2ccc(/C=C/C(=O)NO)c2)cc1 [RESMINOSTAT]
62.33%: [1]
52.67%: [6]
31.47%: [22]
11.76%: [8]
active: all other assays above
